Our source for the ED50, ED100 and ED30 values is ChEMBL document CHEMBL1123718, “Analogues and derivatives of tenoxicam. 1. Synthesis and antiinflammatory activity of analogues with different residues on the ring nitrogen and the amide nitrogen” (1987).

The test system of test [1] is Rattus norvegicus. Description: Ulcerogenic potential was assessed in a rat model by the enhancement of stress-induced gastric mucosal lesions after oral administration. The settings on record: Gastric mucosa. It counts as functional. Put shortly: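 Female Füllinsdorf albino rats (about 160 g) were starved 24 h and given drug po in 0.5% tragacanth. They then had 2 h cold-water stress (22.5 °C) and were sacrificed. Rats with macroscopic gastric mucosal erosions were counted. ED50 was defined as the dose giving lesions in 50% of animals and calculated by probit analysis with 95% CI.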

The subject of test [2] is Rattus norvegicus. Kind of test: Anti-inflammatory activity was assessed by estimating threshold pain response after oral administration to rats. In kind it is functional. Put shortly: (§1)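 Kaolin paw model in female Füllinsdorf rats (about 70 g): 0.1 mL of 10% kaolin s.c. into the right hind paw, with oral drug in 0.5% tragacanth at 0.5 h before and 3.5 h after. Pressure pain threshold was measured after kaolin, and its increase was expressed as % of controls. ED100 was read graphically from group means, or by logit analysis with 95% CI.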

The subject of test [3] is Rattus norvegicus. Description: Anti-inflammatory activity was assessed by estimating kaolin-induced edema in rat ind paw, by administering orally. In kind it is functional. The settings on record: po. Put shortly: (§2)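 Female Füllinsdorf albino rats (about 70 g) got 0.1 mL of 10% kaolin suspension s.c. into the right hind paw. Drug in 0.5% tragacanth was given po 0.5 h before and 3.5 h after kaolin. Paw diameter was measured, and edema inhibition was expressed as % of controls. A phenylbutazone 30 mg/kg po validation group ran in each set. ED30 came from group means graphically, or from logit analysis with 95% CI.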

For test [4], the system named is Rattus norvegicus. Description: Anti-inflammatory activity was assessed by estimating kaolin-induced edema in rat hind paw, by administering orally. It counts as functional. The settings on record: po. Put shortly:
as §2

Test [5] has as its system Rattus norvegicus. Description: Anti-inflammatory activity was assessed by estimating kaolin-induced edema in rat hind paw, by administering orally;NE not effective up to 100 mg/kg. It counts as functional, organism-based. Further details: dose 100 mg/kg. Put shortly:
as §2

Test [6] concerns Rattus norvegicus. Description: Anti-inflammatory activity was assessed by estimating threshold pain response after oral administration to rats; NE not effective up to 100 mg/kg. It counts as functional, organism-based. Further details: dose 100 mg/kg. The method, boiled down:
as §1

For test [7], the system named is Rattus norvegicus. Description: Anti-inflammatory activity was assessed by estimating threshold pain response after oral administration to rats;NE not effective up to 100 mg/kg. In kind it is functional, organism-based. Further details: dose 100 mg/kg. Put shortly: as §1
For test [8], the system named is Rattus norvegicus. Description: Anti-inflammatory activity was assessed by estimating threshold pain response after oral administration to rats; NE denotes not effective up to 100 mg/kg. It counts as functional, organism-based. The arrangement: dose 100 mg/kg. Put shortly: as §1
Test [9] deals with Rattus norvegicus. Kind of test: Anti-inflammatory activity was assessed by estimating kaolin-induced edema in rat hind paw, by administering orally;NE denotes not effective up to 100 mg/kg. In kind it is functional, organism-based. The arrangement: dose 100 mg/kg. The method, boiled down:
as §2

In test [10] the test system is Rattus norvegicus. Description: Anti-inflammatory activity was assessed by estimating kaolin-induced edema in rat hind paw, by administering orally; NE not effective up to 100 mg/kg. In kind it is functional, organism-based. Further details: dose 100 mg/kg. Put shortly:
as §2

For orientation: ED50 means the midpoint of the dose-response relation. As for `CN1C(C(=O)Nc2cccnc2)=C(O)c2sccc2S1(=O)=O`, the median effective dose (ED50) in [1] amounted to 6.3 mg/kg. Besides, the ED100 in [2] is above 100 mg/kg. The ED30 in test [3] was 63.7 mg/kg.
As to `CN1C(C(=O)Nc2ccccc2)=C(O)c2sccc2S1(=O)=O`, in [2], the ED100 was 75 mg/kg. In addition, the ED30 in test [4] is above 100 mg/kg.
On to `CN1C(C(=O)Nc2ncccn2)=C(O)c2sccc2S1(=O)=O`, for which, in [5], the ED30 result is “No effect”. Moreover, the ED100 entry in test [6] was “No effect”.
On to `Cc1cccc(NC(=O)C2=C(O)c3sccc3S(=O)(=O)N2C)n1`, for which the ED50 in [1] worked out at 0.5 mg/kg. For the same compound, the ED100 in test [2] was 27.4 mg/kg. In addition, the ED30 in [4] was 30 mg/kg.
In the case of `CN1C(C(=O)Nc2nccs2)=C(O)c2sccc2S1(=O)=O`, in test [1], the ED50 was 2.2 mg/kg. Also, the ED100 in [2] was 14 mg/kg. Also, the ED30 in [4] was 20 mg/kg.
As for `CCN1C(C(=O)Nc2ccccn2)=C(O)c2sccc2S1(=O)=O`, the ED100 in [2] was 24 mg/kg. Moreover, in [5], the ED30 result is “No effect”.
As to `CN1C(C(=O)Nc2cnccn2)=C(O)c2sccc2S1(=O)=O`, in test [1], the ED50 is 1.8 mg/kg. Further, the ED100 in test [2] is 56 mg/kg. Besides, in test [4], the ED30 was 70 mg/kg.
With `Cc1cccc(NC(=O)C2=C(O)c3sccc3S(=O)(=O)N2C)c1`, the 50% effective dose (ED50) in test [1] turned out to be 7 mg/kg. The ED100 in test [2] was 3.9 mg/kg. The ED30 in test [4] is 43.4 mg/kg.
With `CN1C(C(=O)Nc2cccc(Cl)c2)=C(O)c2sccc2S1(=O)=O`, the ED100 in [2] is above 100 mg/kg. In test [4], the ED30 was above 100 mg/kg.
With `CN1C(C(=O)Nc2ccccn2)=C(O)c2sccc2S1(=O)=O` [TENOXICAM], the ED50 in [1] worked out at 0.7 mg/kg. Besides, the ED100 in test [2] is 5.3 mg/kg. In [4], the ED30 was 2.6 mg/kg.
Take `Cc1noc(NC(=O)C2=C(O)c3sccc3S(=O)(=O)N2C)c1C`: the ED100 result in test [7] was “No effect”. Further, the ED30 result in test [5] is “No effect”.
For `CN1C(C(=O)Nc2ccncc2)=C(O)c2sccc2S1(=O)=O`, in test [8], the ED100 entry was “No effect”. In addition, the ED30 result in test [9] is “No effect”.
For `CN1C(C(=O)Nc2ccc(O)cc2)=C(O)c2sccc2S1(=O)=O`, the ED100 result in [8] was “No effect”. Also, the ED30 entry in test [9] was “No effect”.
`Cc1cc(NC(=O)C2=C(O)c3sccc3S(=O)(=O)N2C)no1`: the ED100 in test [2] is 24 mg/kg. For the same compound, in test [4], the ED30 was 20 mg/kg.
`O=C(Nc1ccccn1)C1=C(O)c2sccc2S(=O)(=O)N1`: the ED100 in test [2] is above 100 mg/kg. The ED30 in test [4] was above 100 mg/kg.
As to `CN1C(C(=O)Nc2ccccn2)=C(O)c2ccccc2S1(=O)=O` [PIROXICAM], the median effective dose (ED50) in test [1] amounted to 0.5 mg/kg. In test [2], the ED100 was 4 mg/kg. In addition, the ED30 in test [4] was 1.9 mg/kg.
Consider `Cc1cc(NC(=O)C2=C(O)c3sccc3S(=O)(=O)N2C)nc(C)n1`, for which the ED30 result in [10] was “No effect”. Moreover, in test [6], the ED100 entry is “No effect”.
